According to ChEMBL document CHEMBL1152649, “Synthesis, cytotoxicity and human telomerase inhibition activities of a series of 1,2-heteroannelated anthraquinones and anthra[1,2-d]imidazole-6,11-dione homologues” (2009):
Calls of active or inactive are those of the source. The calls are words filed in the database; no cut-off is given here.

How the values were obtained:
[1] = Cytotoxicity against human H1299 cells at 10 uM after 48 hrs by MTT assay; format: functional; settings: NCI-H1299, 48 h
Summary of the method: (§1)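 H1299 non-small cell lung cancer cells were grown in RPMI 1640 with 10% FBS, penicillin and streptomycin at 37 °C under 5% CO2. About 2 × 10³ cells per well were seeded and left 24 h. Compounds were dissolved fresh in DMSO, diluted into complete medium and applied for 48 h. MTT was then added for 4 h at 37 °C, followed by lysis buffer (20% SDS, 50% DMF) for 16 h, and absorbance was read at 550 nm.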

[2] = Cytotoxicity against human H1299 cells at 100 uM after 48 hrs by MTT assay; format: functional; settings: NCI-H1299, 48 h; summary of the method: as §1
[3] = target: Telomerase reverse transcriptase (Homo sapiens) (UniProt O14746); assay: Inhibition of telomerase in human H1299 cells up to 100 uM by TRAP assay; format: cell-based
Summary of the method: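 PCR-based telomeric repeat amplification protocol (TRAP). The telomerase source was total lysate of H1299 lung cancer cells, with protein measured against BSA standards. Controls were extract without inhibitor and RNase A-treated extract.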

A549 = assay: Antiproliferative activity against human A549 cells assessed as cell growth at 10 uM; format: functional; settings: read-out: Activity
Summary of the method: (§2)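 NCI 60 cell line panel, single-dose screen (10^-5 M) run by the developmental therapeutics program protocol. Results are given as growth percent of treated cells relative to untreated control cells for each line.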

EKVX = assay: Antiproliferative activity against human EKVX cells assessed as cell growth at 10 uM; format: functional; settings: read-out: Activity; summary of the method: as §2
[4] = Antiproliferative activity against human Hs 578T cells assessed as cell growth at 10 uM; format: functional; settings: read-out: Activity; summary of the method: as §2
MCF7 = assay: Antiproliferative activity against human MCF7 cells assessed as cell growth at 10 uM; format: functional; settings: read-out: Activity; summary of the method: as §2
MDA-MB-231 = assay: Antiproliferative activity against human MDA-MB-231 cells assessed as cell growth at 10 uM; format: functional; settings: read-out: Activity; summary of the method: as §2
NCI/ADR-RES = assay: Antiproliferative activity against human NCI/ADR-RES cells assessed as cell growth at 10 uM; format: functional; settings: read-out: Activity; summary of the method: as §2
T47D = assay: Antiproliferative activity against human T47D cells assessed as cell growth at 10 uM; format: functional; settings: read-out: Activity
Summary of the method: (§3)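 NCI 60 cell line panel, single dose (10^-5 M), run per the Developmental Therapeutics Program protocol (one dose mean graph). Each result is the growth percentage of treated cells relative to untreated control cells.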

OVCAR-3 = assay: Antiproliferative activity against human OVCAR-3 cells assessed as cell growth at 10 uM; format: functional; settings: read-out: Activity; summary of the method: as §2
OVCAR-4 = assay: Antiproliferative activity against human OVCAR4 cells assessed as cell growth at 10 uM; format: functional; settings: read-out: Activity; summary of the method: as §2
OVCAR-5 = assay: Antiproliferative activity against human OVCAR5 cells assessed as cell growth at 10 uM; format: functional; settings: read-out: Activity; summary of the method: as §2
OVCAR-8 = assay: Antiproliferative activity against human OVCAR8 cells assessed as cell growth at 10 uM; format: functional; settings: read-out: Activity; summary of the method: as §2
SK-OV-3 = assay: Antiproliferative activity against human SKOV3 cells assessed as cell growth at 10 uM; format: functional; settings: read-out: Activity; summary of the method: as §2
CCRF-CEM = assay: Antiproliferative activity against human CCRF-CEM cells assessed as cell growth at 10 uM; format: functional; settings: read-out: Activity; summary of the method: as §2
MOLT-4 = assay: Antiproliferative activity against human MOLT4 cells assessed as cell growth at 10 uM; format: functional; settings: read-out: Activity; summary of the method: as §2
[5] = Antiproliferative activity against human RPMI8266 cells assessed as cell growth at 10 uM; format: functional; settings: read-out: Activity; summary of the method: as §2
786-0 = assay: Antiproliferative activity against human 786-0 cells assessed as cell growth at 10 uM; format: functional; settings: read-out: Activity; summary of the method: as §2
ACHN = assay: Antiproliferative activity against human ACHN cells assessed as cell growth at 10 uM; format: functional; settings: read-out: Activity; summary of the method: as §2
CAKI-1 = assay: Antiproliferative activity against human Caki1 cells assessed as cell growth at 10 uM; format: functional; settings: read-out: Activity; summary of the method: as §2
UO-31 = assay: Antiproliferative activity against human UO31 cells assessed as cell growth at 10 uM; format: functional; settings: read-out: Activity; summary of the method: as §3
M14 = assay: Antiproliferative activity against human M14 cells assessed as cell growth at 10 uM; format: functional; settings: read-out: Activity; summary of the method: as §2
SK-MEL-2 = assay: Antiproliferative activity against human SK-MEL-2 cells assessed as cell growth at 10 uM; format: functional; settings: read-out: Activity; summary of the method: as §2
SK-MEL-28 = assay: Antiproliferative activity against human SK-MEL-28 cells assessed as cell growth at 10 uM; format: functional; settings: read-out: Activity; summary of the method: as §2
SK-MEL-5 = assay: Antiproliferative activity against human SK-MEL-5 cells assessed as cell growth at 10 uM; format: functional; settings: read-out: Activity; summary of the method: as §2
UACC-257 = assay: Antiproliferative activity against human UACC257 cells assessed as cell growth at 10 uM; format: functional; settings: read-out: Activity; summary of the method: as §3
UACC-62 = assay: Antiproliferative activity against human UACC62 cells assessed as cell growth at 10 uM; format: functional; settings: read-out: Activity; summary of the method: as §3
DU-145 = assay: Antiproliferative activity against human DU145 cells assessed as cell growth at 10 uM; format: functional; settings: read-out: Activity; summary of the method: as §2
PC-3 = assay: Antiproliferative activity against human PC3 cells assessed as cell growth at 10 uM; format: functional; settings: read-out: Activity; summary of the method: as §2
SF-268 = assay: Antiproliferative activity against human SF268 cells assessed as cell growth at 10 uM; format: functional; settings: read-out: Activity; summary of the method: as §2
SF-295 = assay: Antiproliferative activity against human SF295 cells assessed as cell growth at 10 uM; format: functional; settings: read-out: Activity; summary of the method: as §2
SNB-75 = assay: Antiproliferative activity against human SNB75 cells assessed as cell growth at 10 uM; format: functional; settings: read-out: Activity; summary of the method: as §3
U-251 = assay: Antiproliferative activity against human U251 cells assessed as cell growth at 10 uM; format: functional; settings: read-out: Activity; summary of the method: as §3
NCI-H23 = assay: Antiproliferative activity against human NCI-H23 cells assessed as cell growth at 10 uM; format: functional; settings: read-out: Activity; summary of the method: as §2
NCI-H322M = assay: Antiproliferative activity against human NCI-H322M cells assessed as cell growth at 10 uM; format: functional; settings: read-out: Activity; summary of the method: as §2
NCI-H460 = assay: Antiproliferative activity against human NCI-H460 cells assessed as cell growth at 10 uM; format: functional; settings: read-out: Activity; summary of the method: as §2
NCI-H522 = assay: Antiproliferative activity against human NCI-H522 cells assessed as cell growth at 10 uM; format: functional; settings: read-out: Activity; summary of the method: as §2
COLO 205 = assay: Antiproliferative activity against human COLO205 cells assessed as cell growth at 10 uM; format: functional; settings: read-out: Activity; summary of the method: as §2
HCC 2998 = assay: Antiproliferative activity against human HCC2998 cells assessed as cell growth at 10 uM; format: functional; settings: read-out: Activity; summary of the method: as §2
HCT-116 = assay: Antiproliferative activity against human HCT116 cells assessed as cell growth at 10 uM; format: functional; settings: read-out: Activity; summary of the method: as §2
HT-29 = assay: Antiproliferative activity against human HT-29 cells assessed as cell growth at 10 uM; format: functional; settings: read-out: Activity; summary of the method: as §2
KM12 = assay: Antiproliferative activity against human KM12 cells assessed as cell growth at 10 uM; format: functional; settings: read-out: Activity; summary of the method: as §2
[6] = target: Telomerase reverse transcriptase (Homo sapiens) (UniProt O14746); assay: Inhibition of TERT in human H1299 cells assessed as residual transcriptional activity at 1 uM after 24 hrs by SEAP reporter gene assay; values are per cent of control
[7] = target: Telomerase reverse transcriptase (Homo sapiens) (UniProt O14746); assay: Inhibition of TERT in human H1299 cells assessed as residual transcriptional activity at 10 uM after 24 hrs by SEAP reporter gene assay; values are per cent of control
TK-10 = assay: Antiproliferative activity against human TK10 cells assessed as cell growth at 10 uM; format: functional; settings: read-out: Activity; summary of the method: as §3

Chain of Telomerase reverse transcriptase (Homo sapiens) (O14746 whole entry): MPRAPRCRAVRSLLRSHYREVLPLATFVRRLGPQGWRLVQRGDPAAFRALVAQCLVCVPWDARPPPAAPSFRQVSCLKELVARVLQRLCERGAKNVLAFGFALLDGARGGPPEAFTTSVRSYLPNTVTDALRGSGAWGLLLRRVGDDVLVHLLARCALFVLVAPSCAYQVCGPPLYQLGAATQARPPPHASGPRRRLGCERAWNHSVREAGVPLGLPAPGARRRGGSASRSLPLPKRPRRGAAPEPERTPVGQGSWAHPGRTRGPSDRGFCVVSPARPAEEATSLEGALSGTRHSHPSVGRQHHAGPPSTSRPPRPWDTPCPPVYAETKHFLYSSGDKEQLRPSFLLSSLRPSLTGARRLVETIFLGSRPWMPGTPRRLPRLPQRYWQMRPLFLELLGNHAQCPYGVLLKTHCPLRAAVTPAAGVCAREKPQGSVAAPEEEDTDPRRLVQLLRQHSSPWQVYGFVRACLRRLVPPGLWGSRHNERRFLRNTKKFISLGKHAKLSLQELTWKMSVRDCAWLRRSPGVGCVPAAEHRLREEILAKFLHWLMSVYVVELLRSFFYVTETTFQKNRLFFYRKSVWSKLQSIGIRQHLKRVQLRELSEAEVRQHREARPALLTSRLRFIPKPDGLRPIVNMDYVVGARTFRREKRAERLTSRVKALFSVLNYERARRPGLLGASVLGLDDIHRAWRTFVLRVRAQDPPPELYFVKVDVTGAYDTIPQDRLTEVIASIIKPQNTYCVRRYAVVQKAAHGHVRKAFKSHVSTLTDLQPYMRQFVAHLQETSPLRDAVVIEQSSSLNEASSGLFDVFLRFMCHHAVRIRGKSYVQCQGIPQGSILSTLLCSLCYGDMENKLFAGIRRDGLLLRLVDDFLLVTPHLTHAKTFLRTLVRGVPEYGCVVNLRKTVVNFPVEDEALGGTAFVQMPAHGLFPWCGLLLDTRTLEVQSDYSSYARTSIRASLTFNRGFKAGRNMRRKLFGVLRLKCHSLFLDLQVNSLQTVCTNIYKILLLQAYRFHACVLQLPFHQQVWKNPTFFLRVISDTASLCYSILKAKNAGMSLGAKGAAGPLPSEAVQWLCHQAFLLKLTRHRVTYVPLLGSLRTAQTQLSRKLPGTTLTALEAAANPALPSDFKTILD

O=C1c2ccccc2C(=O)c2c1ccc1nc(-c3ccc4c(c3)OCO4)[nH]c21
viability at 10 µM [1]: 67%
viability at 100 µM [2]: 40%
inhibition [3]: inactive
growth at 10 µM (A549): 102%
growth at 10 µM (EKVX): 94.2%
growth at 10 µM [4]: 106%
growth at 10 µM (MCF7): 46.5%
growth at 10 µM (MDA-MB-231): 107%
growth at 10 µM (NCI/ADR-RES): 105%
growth at 10 µM (T47D): 107%
growth at 10 µM (OVCAR-3): 107%
growth at 10 µM (OVCAR-4): 101%
growth at 10 µM (OVCAR-5): 111%
growth at 10 µM (OVCAR-8): 96.5%
growth at 10 µM (SK-OV-3): 139%
growth at 10 µM (CCRF-CEM): 99.6%
growth at 10 µM (MOLT-4): 105%
growth at 10 µM [5]: 96.2%
growth at 10 µM (786-0): 107%
growth at 10 µM (ACHN): 104%
growth at 10 µM (CAKI-1): 114%
growth at 10 µM (UO-31): 73.4%
growth at 10 µM (M14): 120%
growth at 10 µM (SK-MEL-2): 41.5%
growth at 10 µM (SK-MEL-28): 116%
growth at 10 µM (SK-MEL-5): 98.7%
growth at 10 µM (UACC-257): 117%
growth at 10 µM (UACC-62): 98.1%
growth at 10 µM (DU-145): 107%
growth at 10 µM (PC-3): 107%
growth at 10 µM (SF-268): 100%
growth at 10 µM (SF-295): 115%
growth at 10 µM (SNB-75): 102%
growth at 10 µM (U-251): 111%
growth at 10 µM (NCI-H23): 94.3%
growth at 10 µM (NCI-H322M): 150%
growth at 10 µM (NCI-H460): 109%
growth at 10 µM (NCI-H522): 83.3%
growth at 10 µM (COLO 205): 126%
growth at 10 µM (HCC 2998): 85.7%
growth at 10 µM (HCT-116): 116%
growth at 10 µM (HT-29): 95.8%
growth at 10 µM (KM12): 97.8%
residual activity [6]: 61%
residual activity [7]: 61%

CC1(C)Nc2ccc3c(c2N1)C(=O)c1ccccc1C3=O
viability at 10 µM [1]: 93%
viability at 100 µM [2]: 31%
inhibition [3]: inactive
growth at 10 µM (A549): 94.6%
growth at 10 µM (EKVX): 63.1%
growth at 10 µM [4]: 68.4%
growth at 10 µM (MCF7): 83.6%
growth at 10 µM (MDA-MB-231): 72.9%
growth at 10 µM (NCI/ADR-RES): 103%
growth at 10 µM (T47D): 83%
growth at 10 µM (OVCAR-3): 78.2%
growth at 10 µM (OVCAR-4): 80.1%
growth at 10 µM (OVCAR-5): 96.5%
growth at 10 µM (OVCAR-8): 90.2%
growth at 10 µM (SK-OV-3): 35.9%
growth at 10 µM (CCRF-CEM): 74%
growth at 10 µM (MOLT-4): 116%
growth at 10 µM [5]: 99.9%
growth at 10 µM (786-0): 86.2%
growth at 10 µM (ACHN): 50.2%
growth at 10 µM (CAKI-1): 61.7%
growth at 10 µM (TK-10): 62.4%
growth at 10 µM (UO-31): 30.6%
growth at 10 µM (M14): 83.7%
growth at 10 µM (SK-MEL-2): 8.04%
growth at 10 µM (SK-MEL-28): 129%
growth at 10 µM (SK-MEL-5): 86.5%
growth at 10 µM (UACC-257): 118%
growth at 10 µM (UACC-62): 67.6%
growth at 10 µM (DU-145): 76%
growth at 10 µM (SF-268): 90.2%
growth at 10 µM (SF-295): 98%
growth at 10 µM (SNB-75): 78%
growth at 10 µM (U-251): 87.8%
growth at 10 µM (NCI-H23): 87%
growth at 10 µM (NCI-H322M): 79.7%
growth at 10 µM (NCI-H460): 71.5%
growth at 10 µM (NCI-H522): 38.9%
growth at 10 µM (COLO 205): 90.6%
growth at 10 µM (HCC 2998): 137%
growth at 10 µM (HCT-116): 54.7%
growth at 10 µM (HT-29): 103%
growth at 10 µM (KM12): 51.5%
residual activity [6]: 96%
residual activity [7]: 73%
